Experimental findings from ChEMBL document CHEMBL1138224, “Design, synthesis, and biological evaluation of peptidomimetic inhibitors of factor XIa as novel anticoagulants” (J Med Chem, 2006) are described below.

In one data set the target is Prothrombin (Homo sapiens, UniProt P00734). Put plainly: Inhibition of thrombin.
Data set [1] has as its system Plasma. Nature of the data set: Anticoagulant activity in human plasma measured by prothrombin time. It is filed as functional. In short, it runs like this: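 Human plasma with compound prewarmed 3 min at 37 °C, then prewarmed thromboplastin reagent containing calcium added; clotting read over 300 s. Concentration doubling clotting time (2× PT) derived from dose-response curve.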

In a further data set the target is Coagulation factor XI (Homo sapiens, UniProt P03951). Put plainly: Inhibition of factor 11a.
The next data set has as its target Coagulation factor X (Homo sapiens, UniProt P00742). Nature of the data set: Inhibition of factor 10a.
The subject of data set [2] is Plasma. Put plainly: Anticoagulant activity in human plasma measured by activated […] time. The class given is functional. In short, it runs like this: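 Activated partial thromboplastin time in human plasma. Plasma was incubated with compound for 2 min. aPTT reagent was added and incubated 3 min. Prewarmed 30 mM CaCl2 was added and clotting was read up to 300 s. The concentration doubling clotting time was taken from the dose-response curve.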

The species entered for data set [3] is Homo sapiens. Nature of the data set: Selectivity for factor 11a over thrombin. In short, it runs like this:
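IC50s against factor XIa and thrombin were compared as fold selectivity. Both enzymes used Glp-Pro-Arg-AMC, with 50 nM enzyme and 50 µM substrate in Tris-HCl/NaCl/0.02% Tween 20 at pH 7.4. Ten-point endpoint assays ran for 15-30 min at 30 °C with AMC fluorescence read at 355/460 nm. IC50 came from a one-site dose-response fit.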

The species entered for data set [4] is Homo sapiens. Nature of the data set: Selectivity for factor 11a over factor 10a. The gist of the method:
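Fold selectivity compared IC50s against factor XIa and factor Xa, both in Tris-HCl/NaCl/Tween 20 buffer at pH 7.4. FXIa: Glp-Pro-Arg-AMC, 50 nM enzyme, 50 µM substrate, 15-30 min at 30 °C. FXa: H-Pro-Phe-Arg-AMC at twice those concentrations, 60 min.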

The target of data set [5] is Vitamin K-dependent protein C (Homo sapiens, UniProt P04070). Nature of the data set: Inhibition of activated protein C.
A short description of data set [6]: Half life in iv dosed rat. It is filed as ADME, organism-based. As to conditions: in vivo.
Another data set deals with Plasma kallikrein (Homo sapiens, UniProt P03952). Put plainly: Inhibition of plasma kallikrein. It is filed as cell-free.
A short description of data set [7]: Clearance in iv dosed rat. It is filed as ADME, organism-based. The following applies: in vivo.
Data set [8] in a line: Volume of distribution in iv dosed rat. The class given is ADME, organism-based. The following applies: in vivo, read-out: Vdss.
A further data set addresses T1, Coagulation factor VII (Homo sapiens, UniProt P08709).
T1 sequence (P08709 whole entry): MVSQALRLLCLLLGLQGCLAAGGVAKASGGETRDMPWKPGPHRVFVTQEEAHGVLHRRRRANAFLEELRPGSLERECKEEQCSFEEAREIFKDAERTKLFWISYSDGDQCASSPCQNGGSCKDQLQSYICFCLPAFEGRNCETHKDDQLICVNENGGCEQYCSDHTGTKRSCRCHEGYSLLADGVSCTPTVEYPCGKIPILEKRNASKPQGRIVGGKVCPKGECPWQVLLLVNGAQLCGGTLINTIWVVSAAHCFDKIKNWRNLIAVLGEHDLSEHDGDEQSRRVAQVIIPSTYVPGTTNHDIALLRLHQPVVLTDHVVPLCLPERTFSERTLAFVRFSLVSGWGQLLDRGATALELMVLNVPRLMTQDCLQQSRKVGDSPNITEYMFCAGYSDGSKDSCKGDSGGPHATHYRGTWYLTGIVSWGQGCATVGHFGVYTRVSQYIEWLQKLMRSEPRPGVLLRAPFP
Put plainly: Inhibition of factor 7a.

The target of another data set is Trypsin (Homo sapiens, UniProt P07477+P07478+P35030). Nature of the data set: Inhibition of trypsin. It is filed as protein assay. The gist of the method: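 Trypsin activity was read with the fluorogenic substrate Glp-Pro-Arg-AMC. Conditions were 50 nM enzyme and 50 µM substrate in 100 mM Tris-HCl, 200 mM NaCl and 0.02% Tween 20 at pH 7.4. Ten-point dose-response endpoints were taken after 15-30 min at 30 °C. Released AMC was read at ex 355/em 460 nm, and IC50 came from a one-site nonlinear least-squares fit.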

In a further data set the test system is Rattus norvegicus. Nature of the data set: Efficacy in rat venous thrombosis model assessed as reduction in thrombus weight at 0.25 mg/kg, iv. The class given is functional, organism-based. The arrangement: dose 0.25 mg/kg. In short, it runs like this:
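Intravenous infusion at 0.0625 or 0.25 mg/kg in 0.1 M NaOAc pH 4.0 vehicle, started 5 min before induction; clot isolated and weighed 10 min postchallenge. n = 9; Tukey-Kramer test versus vehicle.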

Structures are written as SMILES. The source made the active and inactive calls. The calls are words filed in the database; no cut-off is given here. A value given as a limit tells only on which side of the number the result lay.

Chain of Coagulation factor X (P00742 41-179 limits assumed): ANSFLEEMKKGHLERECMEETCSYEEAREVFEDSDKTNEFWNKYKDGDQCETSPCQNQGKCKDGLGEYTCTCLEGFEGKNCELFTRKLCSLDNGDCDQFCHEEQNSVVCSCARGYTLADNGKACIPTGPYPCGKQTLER
Chain of Coagulation factor X (P00742 235-488 limits assumed): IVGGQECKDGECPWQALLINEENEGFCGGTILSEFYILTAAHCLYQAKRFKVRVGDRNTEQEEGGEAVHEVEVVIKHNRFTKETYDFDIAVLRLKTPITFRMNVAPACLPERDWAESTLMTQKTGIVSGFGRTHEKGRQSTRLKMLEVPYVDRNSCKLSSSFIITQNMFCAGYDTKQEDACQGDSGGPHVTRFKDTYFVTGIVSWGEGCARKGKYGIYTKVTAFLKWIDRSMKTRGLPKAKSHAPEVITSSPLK
Chain of Coagulation factor XI (P03951 19-387 limits assumed): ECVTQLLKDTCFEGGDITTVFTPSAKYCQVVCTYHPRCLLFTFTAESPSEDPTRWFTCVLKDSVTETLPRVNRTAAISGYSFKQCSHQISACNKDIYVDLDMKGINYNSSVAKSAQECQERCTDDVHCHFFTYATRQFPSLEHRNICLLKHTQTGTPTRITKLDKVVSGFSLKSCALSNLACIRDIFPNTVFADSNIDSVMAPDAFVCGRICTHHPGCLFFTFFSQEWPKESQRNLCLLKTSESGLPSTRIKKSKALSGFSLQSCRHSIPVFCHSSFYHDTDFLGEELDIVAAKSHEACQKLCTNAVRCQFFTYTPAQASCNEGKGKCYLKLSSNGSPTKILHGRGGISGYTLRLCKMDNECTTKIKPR
Chain of Coagulation factor XI (P03951 388-625 limits assumed): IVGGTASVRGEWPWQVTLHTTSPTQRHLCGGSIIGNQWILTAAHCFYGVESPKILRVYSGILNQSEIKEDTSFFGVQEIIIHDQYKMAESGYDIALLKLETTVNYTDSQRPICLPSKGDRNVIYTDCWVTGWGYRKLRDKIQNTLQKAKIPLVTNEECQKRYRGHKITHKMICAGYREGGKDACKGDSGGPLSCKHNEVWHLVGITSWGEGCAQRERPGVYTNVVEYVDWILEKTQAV
Chain of Vitamin K-dependent protein C (P04070 43-197 limits assumed): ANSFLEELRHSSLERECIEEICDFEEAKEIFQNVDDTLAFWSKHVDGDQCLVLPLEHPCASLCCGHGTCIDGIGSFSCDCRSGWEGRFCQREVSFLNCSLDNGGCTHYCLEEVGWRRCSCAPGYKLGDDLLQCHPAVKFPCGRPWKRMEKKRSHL
Chain of Vitamin K-dependent protein C (P04070 212-461 limits assumed): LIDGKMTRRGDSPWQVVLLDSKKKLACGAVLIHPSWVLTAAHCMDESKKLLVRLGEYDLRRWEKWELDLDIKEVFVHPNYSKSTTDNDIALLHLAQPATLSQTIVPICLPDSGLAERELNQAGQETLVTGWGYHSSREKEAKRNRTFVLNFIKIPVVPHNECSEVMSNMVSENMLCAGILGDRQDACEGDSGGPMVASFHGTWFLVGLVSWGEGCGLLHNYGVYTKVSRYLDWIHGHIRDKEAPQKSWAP
Chain of Plasma kallikrein (P03952 20-390 limits assumed): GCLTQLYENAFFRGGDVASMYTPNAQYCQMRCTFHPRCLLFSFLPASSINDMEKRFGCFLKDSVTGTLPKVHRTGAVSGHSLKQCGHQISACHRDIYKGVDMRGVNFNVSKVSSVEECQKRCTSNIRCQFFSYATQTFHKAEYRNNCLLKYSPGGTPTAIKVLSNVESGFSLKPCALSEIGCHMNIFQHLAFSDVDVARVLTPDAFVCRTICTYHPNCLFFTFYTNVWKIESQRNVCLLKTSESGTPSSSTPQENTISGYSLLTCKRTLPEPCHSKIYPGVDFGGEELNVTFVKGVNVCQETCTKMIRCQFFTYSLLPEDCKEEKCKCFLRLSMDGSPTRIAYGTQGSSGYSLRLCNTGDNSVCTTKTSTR
Chain of Plasma kallikrein (P03952 391-638 limits assumed): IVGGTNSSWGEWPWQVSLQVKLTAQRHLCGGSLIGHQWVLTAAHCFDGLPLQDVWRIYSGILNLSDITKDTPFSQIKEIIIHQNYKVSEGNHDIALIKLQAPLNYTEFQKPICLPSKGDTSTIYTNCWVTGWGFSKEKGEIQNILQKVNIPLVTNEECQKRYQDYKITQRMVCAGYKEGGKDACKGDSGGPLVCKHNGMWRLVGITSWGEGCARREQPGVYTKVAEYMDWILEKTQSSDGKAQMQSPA

As a reminder, the IC50 is the concentration that inhibits the measured activity by half. Lower therefore signals greater potency. Take `CC(C)[C@H](NC(=O)[C@H](CC(N)=O)NC(=O)N[C@H](C)c1ccc(Br)cc1)C(=O)N[C@@H](CCCNC(=N)N)C(=O)c1nccs1`: the results for the half-inhibitory concentration (IC50) against Prothrombin, against Coagulation factor XI and against Coagulation factor X were 0.4 µM, 0.008 µM and 1.6 µM, respectively. The compound also yielded a 2PT in the data set with Plasma [1] of 26.3 µM. This compound had a 2aPTT with Plasma [2] of 0.56 µM.
With `CC(C)[C@H](NC(=O)[C@@H](NC(=O)N[C@H](C)c1ccc(Br)cc1)C1CCCCC1)C(=O)N[C@@H](CCCNC(=N)N)C(=O)c1nccs1`, the IC50 against Prothrombin is 0.976 µM; against Coagulation factor XI, 0.01 µM; against Coagulation factor X it was 2.7 µM. This compound showed a 2PT in the data set with Plasma [1] of 178.6 µM. This compound also displayed a 2aPTT in the data set with Plasma [2] of 15.4 µM.
As for `CC(C)C[C@H](NC(=O)NC(C)c1ccc(Br)cc1)C(=O)N[C@H](C(=O)N[C@@H](CCCNC(=N)N)C(=O)c1nccs1)C(C)C` (some centres not stated), the results for the Selectivity ratio in the data set filed under Homo sapiens [3] and in the data set listed under Homo sapiens [4] were 140 and 1500, respectively. The IC50 against Prothrombin was 1.4 µM; on Coagulation factor XI it was 0.01 µM; at Coagulation factor X, 15 µM.
For `CC(C)[C@H](NC(=O)[C@H](CCCNC(N)=O)NC(=O)N[C@H](C)c1ccc(Br)cc1)C(=O)N[C@@H](CCCNC(=N)N)C(=O)c1nccs1`, the IC50 on Prothrombin is 1.1 µM; on Coagulation factor XI it was 0.03 µM; against Coagulation factor X, 1.9 µM. The same compound returned a 2PT with Plasma [1] of 48.6 µM. For the same compound, the 2aPTT in the data set on Plasma [2] was 1.35 µM.
Take `CC(C)C[C@H](NC(=O)NCc1ccc(Cl)c(Cl)c1)C(=O)N[C@H](C(=O)N[C@@H](CCCN=C(N)N)C(=O)c1nccs1)C(C)(C)C`: the IC50 at Prothrombin was 12 µM; against Coagulation factor XI it was 9.2 µM; on Coagulation factor X, over 200 µM.
Consider `CCOC(=O)C(Cc1ccccc1)NC(=O)NN[C@@H](Cc1ccccc1)C(=O)N[C@H](C(=O)N[C@@H](CCCNC(=N)N)C(=O)c1nccs1)C(C)C` (some centres not stated), for which the IC50 was determined as 2.1 µM against Prothrombin, 0.258 µM on Coagulation factor XI and 14.3 µM against Coagulation factor X.
On to `CC(C)[C@H](NC(=O)[C@@H](NC(=O)N[C@@H](C)c1ccc(Br)cc1)C1CCCCC1)C(=O)N[C@@H](CCCN=C(N)N)C(=O)c1nccs1`, for which the IC50 at Prothrombin came to 5.6 µM; against Coagulation factor XI it was 0.132 µM; at Coagulation factor X, 14.9 µM.
Taken in the same sequence, the figures for `CCOC(=O)C(CC(C)C)NC(=O)NN[C@@H](Cc1ccccc1)C(=O)N[C@H](C(=O)N[C@@H](CCCNC(=N)N)C(=O)c1nccs1)C(C)C` (some centres not stated) were 2.1 µM, 0.403 µM and 15.4 µM.
For orientation: half-life means how long it takes for the measured level to halve. High values mean slow decline, low ones rapid decline. As usually defined, the clearance is the rate of elimination divided by the concentration. `CC(C)[C@H](NC(=O)[C@H](Cc1ccc(O)cc1)NC(=O)N[C@H](C)c1ccc(Br)cc1)C(=O)N[C@@H](CCCN=C(N)N)C(=O)c1nccs1`: the IC50 in data set [5] turned out to be 20.7 µM; on Prothrombin, 2.04 µM; on Plasma kallikrein, 0.01 µM; against Coagulation factor XI, 0.006 µM; at Coagulation factor VII, 38 µM; against Coagulation factor X it was 1.6 µM. In addition, in [6], the half-life was found to be 45 min. Moreover, the clearance in [7] is 32 mL/min/kg. Further, in [8], the Vd came out at 0.236 L/kg.
`CC(C)C[C@H](NC(=O)NCc1ccc(Cl)c(Cl)c1)C(=O)N[C@H](C(=O)N[C@@H](CCCNC(=N)N)C(=O)c1nccs1)C1CCCCC1`: the IC50 was 7.7 µM against Prothrombin, 0.34 µM against Coagulation factor XI and over 200 µM against Coagulation factor X.
For `CC(C)[C@H](NC(=O)[C@H](Cc1ccccc1)NNC(=O)NCc1ccc(Cl)c(Cl)c1)C(=O)N[C@@H](CCCNC(=N)N)C(=O)c1nccs1`, in that order: 6.7 µM, 0.09 µM and 14.2 µM.
In the case of `CC(C)[C@H](NC(=O)[C@H](Cc1ccc(O)cc1)NC(=O)N[C@H](C)c1ccc(Br)cc1)C(=O)N[C@@H](CCCNC(=N)N)C(=O)c1nccs1`, the Selectivity ratio in the data set listed under Homo sapiens [3] was found to be 340; in the data set filed under Homo sapiens [4], 267. At Trypsin, this compound showed an IC50 of 0.012 µM. Further, the result in the data set on Rattus norvegicus was Active. The compound also registered a 2PT in the data set on Plasma [1] of 25 µM. In the data set with Plasma [2], this compound displayed a 2aPTT of 2.4 µM.
For the compound `CC(C)C[C@H](NC(=O)NCc1ccccc1)C(=O)N[C@H](C(=O)N[C@@H](CCCNC(=N)N)C(=O)c1nccs1)C(C)C`, the IC50 against Prothrombin was 2.8 µM; at Coagulation factor XI it was 0.136 µM; at Coagulation factor X, over 20 µM.
Consider `CC(C)[C@H](NC(=O)[C@H](Cc1cccnc1)NC(=O)N[C@H](C)c1ccc(Br)cc1)C(=O)N[C@@H](CCCNC(=N)N)C(=O)c1nccs1`, for which the figures for the IC50 on Prothrombin, against Coagulation factor XI and at Coagulation factor X were 1.4 µM, 0.012 µM and 1.4 µM, respectively. In the data set listed under Homo sapiens [4], the Selectivity ratio worked out at 200. Besides, the 2PT in the data set on Plasma [1] was 31 µM. Further, the 2aPTT in the data set with Plasma [2] stood at 2.4 µM.
